Results published in ChEMBL document CHEMBL3526065, “Metabolism of [6]-shogaol in mice and in cancer cells” (Drug Metab Dispos, 2012).

Tests used:
[1] = Antioxidant activity assessed as DPPH radical scavenging activity; assay type: physicochemical
[2] = Drug level in C57BL/6J mouse feces treated with [6]-shogaol at 200 mg/kg, po by HPLC-ECD analysis relative to control; assay type: ADME, organism-based; design: dose 200 mg/kg, route oral; conditions: in vivo
How it was run: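 Female C57BL/6J mice gavaged once with 200 mg/kg in corn oil, or corn oil alone (n = 5 each). 24-h feces collected in metabolic cages. Feces extracted by sonication 90 min in MeOH/H2O (50/50) + 0.1% acetic acid, centrifuged, diluted fivefold. Analysed by HPLC with electrochemical array detection (Gemini C18, phosphate/acetonitrile/THF gradient), compared against vehicle controls.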

| IC50 [1] [µM] | Drug excretion [2] | Compound |
| --- | --- | --- |
| 28 | – | CCCCC[C@H](O)CC(=O)CCc1ccc(O)c(OC)c1 [GINGEROL] |
| – | metabolite_detected | CCCCCCCC(=O)CCc1ccc(O)c(O)c1 |
| 20 | – | CCCCCCC[C@H](O)CC(=O)CCc1ccc(O)c(OC)c1 |
| – | metabolite_detected | CCCCCC(CC(=O)CCc1ccc(O)c(OC)c1)SC (centres undefined) |
